Legend:
[1] = Antagonist activity at recombinant human alpha6beta2delta GABAA receptor expressed in HEK293 Flp-In cells by FMP assay; assay type: cell-based, Flp-In-293
Summary of the method: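 HEK293 Flp-In cells stably expressing human δ subunit, transiently transfected with human α and β subunits (1:1) to form αβδ receptors. Read-out is the FLIPR membrane potential dye ΔRFU, baseline to peak/plateau, with GABA EC80 as agonist. Four-parameter fit of concentration–inhibition curves gives IC50, from at least three independent experiments.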

[2] = target: T1, GABA A receptor alpha-3/beta-2/gamma-2 (Homo sapiens, UniProt P18507+P34903+P47870); assay: Antagonist activity at human alpha3beta2gamma2 GABAA receptor expressed in HEKcells by FMP assay; assay type: cell-based, HEK
T1 sequence (P47870 whole entry): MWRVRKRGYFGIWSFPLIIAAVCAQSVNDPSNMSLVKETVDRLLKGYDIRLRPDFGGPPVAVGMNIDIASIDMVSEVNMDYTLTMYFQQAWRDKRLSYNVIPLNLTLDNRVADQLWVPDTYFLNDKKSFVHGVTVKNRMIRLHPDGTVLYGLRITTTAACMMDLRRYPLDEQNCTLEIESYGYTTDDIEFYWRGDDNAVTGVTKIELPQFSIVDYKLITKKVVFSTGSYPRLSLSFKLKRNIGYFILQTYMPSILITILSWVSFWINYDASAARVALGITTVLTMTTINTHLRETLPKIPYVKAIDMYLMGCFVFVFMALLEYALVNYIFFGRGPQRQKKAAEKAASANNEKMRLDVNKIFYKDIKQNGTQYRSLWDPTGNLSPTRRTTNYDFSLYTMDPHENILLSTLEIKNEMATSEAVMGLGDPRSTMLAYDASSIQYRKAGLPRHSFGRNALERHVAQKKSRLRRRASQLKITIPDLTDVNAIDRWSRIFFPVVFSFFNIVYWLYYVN
T1 sequence (P18507 whole entry): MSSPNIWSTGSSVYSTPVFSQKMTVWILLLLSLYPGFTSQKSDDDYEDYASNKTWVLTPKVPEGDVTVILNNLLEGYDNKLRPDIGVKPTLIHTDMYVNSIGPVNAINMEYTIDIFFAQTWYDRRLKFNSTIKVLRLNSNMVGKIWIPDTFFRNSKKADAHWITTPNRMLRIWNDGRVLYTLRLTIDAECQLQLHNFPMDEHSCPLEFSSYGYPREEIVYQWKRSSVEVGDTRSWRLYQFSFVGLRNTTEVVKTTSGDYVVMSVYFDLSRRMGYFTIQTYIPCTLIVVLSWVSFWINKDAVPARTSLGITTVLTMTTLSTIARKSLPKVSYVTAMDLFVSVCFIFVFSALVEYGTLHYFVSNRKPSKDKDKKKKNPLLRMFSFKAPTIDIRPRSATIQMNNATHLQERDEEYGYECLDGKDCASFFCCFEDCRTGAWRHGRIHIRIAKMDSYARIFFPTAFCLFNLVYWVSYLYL
T1 sequence (P34903 whole entry): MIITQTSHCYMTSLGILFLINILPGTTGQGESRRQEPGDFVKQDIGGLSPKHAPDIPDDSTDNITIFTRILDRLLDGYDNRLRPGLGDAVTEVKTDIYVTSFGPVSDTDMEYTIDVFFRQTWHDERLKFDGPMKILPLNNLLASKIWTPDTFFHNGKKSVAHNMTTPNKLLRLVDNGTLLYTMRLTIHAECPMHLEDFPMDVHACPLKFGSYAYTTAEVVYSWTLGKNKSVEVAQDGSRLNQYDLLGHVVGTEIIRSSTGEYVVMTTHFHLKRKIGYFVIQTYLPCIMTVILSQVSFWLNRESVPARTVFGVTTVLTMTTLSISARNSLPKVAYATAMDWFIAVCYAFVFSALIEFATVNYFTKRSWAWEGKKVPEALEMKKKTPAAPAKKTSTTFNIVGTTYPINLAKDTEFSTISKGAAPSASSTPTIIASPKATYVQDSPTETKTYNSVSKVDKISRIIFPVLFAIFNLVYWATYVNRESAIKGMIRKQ
Summary of the method: (§1)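 Human αβγ2 receptors in HEK293 cells: α1β2γ2 stably expressed, other αβγ2 subtypes transiently transfected into HEK293 Flp-In background cells (α:β:γ 1:1:2). FLIPR membrane potential assay with ΔRFU baseline to peak/plateau and GABA EC80 as agonist. IC50 from a four-parameter fit, at least three independent experiments.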

[3] = target: T2, GABA A receptor alpha-2/beta-2/gamma-2 (Homo sapiens, UniProt P18507+P47869+P47870); assay: Antagonist activity at human alpha2beta2gamma2 GABAA receptor expressed in HEK cells by FMP assay; assay type: cell-based; summary of the method: as §1
T2 sequence (P47870 whole entry): T1 sequence (P47870 whole entry)
T2 sequence (P18507 whole entry): T1 sequence (P18507 whole entry)
T2 sequence (P47869 whole entry): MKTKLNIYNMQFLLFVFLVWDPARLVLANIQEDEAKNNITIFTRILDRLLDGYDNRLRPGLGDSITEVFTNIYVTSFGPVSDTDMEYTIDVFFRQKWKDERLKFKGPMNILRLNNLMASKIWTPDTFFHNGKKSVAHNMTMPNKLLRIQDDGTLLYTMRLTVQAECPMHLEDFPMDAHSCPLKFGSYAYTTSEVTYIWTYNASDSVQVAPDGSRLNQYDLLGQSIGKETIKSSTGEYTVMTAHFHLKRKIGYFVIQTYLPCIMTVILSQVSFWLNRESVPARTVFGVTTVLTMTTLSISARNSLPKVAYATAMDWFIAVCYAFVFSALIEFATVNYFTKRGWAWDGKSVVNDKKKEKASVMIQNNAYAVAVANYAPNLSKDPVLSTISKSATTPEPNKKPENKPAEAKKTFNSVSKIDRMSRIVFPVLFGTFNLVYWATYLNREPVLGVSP

[4] = system: GABAA receptor α4β2δ (human); assay: Antagonist activity at human alpha4beta2delta GABAA receptor expressed in HEK293 Flp-In cells by FMP assay
[5] = target: T3, GABA-A receptor; alpha-1/beta-2/gamma-2 (Homo sapiens, UniProt P14867+P18507+P47870); assay: Antagonist activity at human alpha1beta2gamma2 GABAA receptor expressed in HEK293 cells by FMP assay; assay type: cell-based; summary of the method: as §1
T3 sequence (P14867 whole entry): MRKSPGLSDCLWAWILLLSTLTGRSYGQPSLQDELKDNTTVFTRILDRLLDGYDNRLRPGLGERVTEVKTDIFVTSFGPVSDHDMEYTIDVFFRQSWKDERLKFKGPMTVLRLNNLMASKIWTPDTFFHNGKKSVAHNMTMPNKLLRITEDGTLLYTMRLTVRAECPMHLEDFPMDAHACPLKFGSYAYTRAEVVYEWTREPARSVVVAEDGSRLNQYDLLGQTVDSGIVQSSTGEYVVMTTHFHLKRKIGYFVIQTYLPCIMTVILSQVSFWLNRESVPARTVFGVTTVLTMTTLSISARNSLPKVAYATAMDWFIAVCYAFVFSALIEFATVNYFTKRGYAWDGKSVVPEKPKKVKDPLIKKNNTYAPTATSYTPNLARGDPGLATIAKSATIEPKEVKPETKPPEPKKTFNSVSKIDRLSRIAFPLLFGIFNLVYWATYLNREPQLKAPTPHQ
T3 sequence (P47870 whole entry): T1 sequence (P47870 whole entry)
T3 sequence (P18507 whole entry): T1 sequence (P18507 whole entry)

[6] = Homo sapiens, Flp-In-293, read-out: pIC50 (converted)

| IC50 [1, 6] [nM] | IC50 ([1]; flp-in-293) [nM] | IC50 [2] [nM] | IC50 ([2]; read-out: pIC50 (converted)) [nM] | IC50 [3] [nM] | IC50 ([3]; read-out: pIC50 (converted)) [nM] | IC50 [4, 6] [nM] | IC50 ([4]; flp-in-293) [nM] | IC50 [5] [nM] | IC50 ([5]; read-out: pIC50 (converted)) [nM] | Structure (SMILES) |
| --- | --- | --- | --- | --- | --- | --- | --- | --- | --- | --- |
| 331 | 330 | 79 | 79.4 | 320 | 324 |  |  |  |  | O=C(Nc1cccc(C(=O)N2CCC3(CCNCC3)CC2)c1)c1cccs1 |
|  |  |  |  |  |  | 251 | 250 | 2180 | 2190 | Cc1cccc(C(=O)N2CCC3(CCNCC3)CC2)c1 |
| 4170 | 4130 | 290 | 288 | 2960 | 2950 |  |  |  |  | CC(=O)Nc1cccc(C(=O)N2CCC3(CCNCC3)CC2)c1 |
|  |  |  |  |  |  | 2140 | 2150 | 10000 | 10000 | Cc1ccc(C(=O)N2CCC3(CCNCC3)CC2)cc1 |

Source: ChEMBL document CHEMBL5096209, “Structure-Activity Studies of 3,9-Diazaspiro[5.5]undecane-Based γ-Aminobutyric Acid Type A Receptor Antagonists with Immunomodulatory Effect” (J Med Chem, 2021)
